Where no end group is shown, it is not given here.

Chain of ACE1 (P12821 30-1306): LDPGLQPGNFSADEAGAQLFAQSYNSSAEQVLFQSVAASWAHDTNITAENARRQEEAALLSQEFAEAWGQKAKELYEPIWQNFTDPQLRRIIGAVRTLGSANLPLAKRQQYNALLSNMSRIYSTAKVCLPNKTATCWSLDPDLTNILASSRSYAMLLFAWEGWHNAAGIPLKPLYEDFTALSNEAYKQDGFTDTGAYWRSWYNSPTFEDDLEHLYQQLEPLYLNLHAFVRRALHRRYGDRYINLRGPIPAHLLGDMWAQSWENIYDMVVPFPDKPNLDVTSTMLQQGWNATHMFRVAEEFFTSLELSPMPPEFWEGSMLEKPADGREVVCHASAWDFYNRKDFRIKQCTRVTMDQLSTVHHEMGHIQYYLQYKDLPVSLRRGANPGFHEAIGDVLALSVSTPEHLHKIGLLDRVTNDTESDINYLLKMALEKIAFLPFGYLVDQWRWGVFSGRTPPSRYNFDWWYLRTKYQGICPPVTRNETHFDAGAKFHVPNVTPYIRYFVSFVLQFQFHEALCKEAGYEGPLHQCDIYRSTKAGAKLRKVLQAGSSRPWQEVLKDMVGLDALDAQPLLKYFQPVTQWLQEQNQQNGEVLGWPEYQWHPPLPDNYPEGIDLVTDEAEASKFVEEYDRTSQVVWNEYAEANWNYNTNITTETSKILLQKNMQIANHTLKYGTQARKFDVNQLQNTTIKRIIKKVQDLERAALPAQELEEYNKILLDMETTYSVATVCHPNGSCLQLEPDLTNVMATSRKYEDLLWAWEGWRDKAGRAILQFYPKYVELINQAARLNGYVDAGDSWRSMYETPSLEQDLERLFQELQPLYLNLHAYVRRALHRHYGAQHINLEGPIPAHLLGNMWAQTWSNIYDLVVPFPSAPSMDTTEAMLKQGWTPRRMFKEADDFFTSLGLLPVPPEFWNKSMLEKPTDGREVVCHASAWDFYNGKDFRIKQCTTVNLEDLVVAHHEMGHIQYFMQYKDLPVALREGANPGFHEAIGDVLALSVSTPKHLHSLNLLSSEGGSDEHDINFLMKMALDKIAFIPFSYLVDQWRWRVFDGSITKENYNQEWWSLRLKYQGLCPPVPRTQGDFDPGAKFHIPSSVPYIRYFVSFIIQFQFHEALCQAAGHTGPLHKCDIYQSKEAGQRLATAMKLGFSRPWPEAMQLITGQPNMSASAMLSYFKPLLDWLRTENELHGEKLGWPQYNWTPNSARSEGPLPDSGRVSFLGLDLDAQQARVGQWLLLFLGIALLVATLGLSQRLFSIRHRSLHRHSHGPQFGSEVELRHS

This assay concerns the target ACE1 (Homo sapiens, UniProt P12821). As to the kind of experiment: In vitro ACE1 inhibition assay. In kind it is biochemical. An outline of the steps:
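Commercial WST colorimetric kit, run per the manufacturer's instructions. Test peptides were diluted in PBS to 0.01–100 µM and mixed with substrate buffer and enzyme working solution, then incubated 1 h at 37 °C. Indicator working solution was added for 5 min at room temperature, and absorbance was read at 450 nm. Blanks with and without enzyme were included. Assays were run in triplicate, and IC50 was obtained by nonlinear regression of inhibition against concentration.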
In turn, VDPVNFKFLSH [VD-Hp-F, VD-Hemopressin-F] displayed an IC50 of 10.8 ± 0.79 µM.

As for VDPVNFKLLSH [VD-Hp-L, VD-Hemopressin-L], inhibition was half-maximal at 4.54 ± 0.83 µM (IC50). This IC50 lies about 2.4-fold lower than the previous one.

For the compound `CC(C)C[C@H](NC(=O)[C@H](Cc1ccccc1)NC(=O)[C@H](CCCCN)NC(=O)[C@H](Cc1ccccc1)NC(=O)[C@H](CC(N)=O)NC(=O)[C@@H](NC(=O)[C@@H]1CCCN1)C(C)C)C(=O)N[C@@H](CO)C(=O)N[C@@H](Cc1cnc[nH]1)C(=O)O` [Hp-F, Hemopressin-F], inhibition was half-maximal at 6.22 ± 0.44 µM (IC50).

Compound `CC(C)C[C@H](NC(=O)[C@H](CC(C)C)NC(=O)[C@H](CCCCN)NC(=O)[C@H](Cc1ccccc1)NC(=O)[C@H](CC(N)=O)NC(=O)[C@@H](NC(=O)[C@@H]1CCCN1)C(C)C)C(=O)N[C@@H](CO)C(=O)N[C@@H](Cc1c[nH]cn1)C(=O)O` [Hp-L, Hemopressin-L] yielded an IC50 of 3.86 ± 0.87 µM.

For “RVDPVNFKFLSH [RVD-Hp-F, RVD-Hemopressin-F]”, the IC50 was 12.4 ± 2.92 µM.

“RVDPVNFKLLSH [RVD-Hp-L, RVD-Hemopressin-L]” showed an IC50 of 2.52 ± 0.11 µM.

A word on the IC50: it is the concentration that gives 50% inhibition. A high value points to weaker potency in that assay.

For the origin of these results see PMC11579378 (Scientific Reports, 2024).
